Measured values reported in ChEMBL document CHEMBL1152686, “Development and characterization of lysine based tripeptide analogues as inhibitors of Sir2 activity” (Bioorg Med Chem, 2009).
The source made the active and inactive calls. The rule behind the calls is not given here.

Key:
[1] = Noncompetitive inhibition of His-tagged Plasmodium falciparum Sir2 expressed in Escherichia coli measured by secondary plot of slope versus inhibitor concentration in presence of saturating NAD+ levels by FRET assay
Method in brief: (§1)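 His-tagged PfSir2 from E. coli, coupled FRET assay (acetyl-lysine EDANS–DABCYL peptide, trypsin cleavage after deacetylation), 37 °C. Initial velocities measured with one substrate varied, the other fixed at saturating level, at several fixed inhibitor levels. Parameters from non-linear regression. Lineweaver–Burk plots, plus secondary slope and intercept plots versus [I], fit linearly or by second-order polynomial. Two independently purified enzyme batches.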

[2] = biological target: T1, NAD-dependent protein deacetylase sirtuin-1 (Homo sapiens) (UniProt Q96EB6); test: Inhibition of human Sirt1
T1 sequence (whole entry): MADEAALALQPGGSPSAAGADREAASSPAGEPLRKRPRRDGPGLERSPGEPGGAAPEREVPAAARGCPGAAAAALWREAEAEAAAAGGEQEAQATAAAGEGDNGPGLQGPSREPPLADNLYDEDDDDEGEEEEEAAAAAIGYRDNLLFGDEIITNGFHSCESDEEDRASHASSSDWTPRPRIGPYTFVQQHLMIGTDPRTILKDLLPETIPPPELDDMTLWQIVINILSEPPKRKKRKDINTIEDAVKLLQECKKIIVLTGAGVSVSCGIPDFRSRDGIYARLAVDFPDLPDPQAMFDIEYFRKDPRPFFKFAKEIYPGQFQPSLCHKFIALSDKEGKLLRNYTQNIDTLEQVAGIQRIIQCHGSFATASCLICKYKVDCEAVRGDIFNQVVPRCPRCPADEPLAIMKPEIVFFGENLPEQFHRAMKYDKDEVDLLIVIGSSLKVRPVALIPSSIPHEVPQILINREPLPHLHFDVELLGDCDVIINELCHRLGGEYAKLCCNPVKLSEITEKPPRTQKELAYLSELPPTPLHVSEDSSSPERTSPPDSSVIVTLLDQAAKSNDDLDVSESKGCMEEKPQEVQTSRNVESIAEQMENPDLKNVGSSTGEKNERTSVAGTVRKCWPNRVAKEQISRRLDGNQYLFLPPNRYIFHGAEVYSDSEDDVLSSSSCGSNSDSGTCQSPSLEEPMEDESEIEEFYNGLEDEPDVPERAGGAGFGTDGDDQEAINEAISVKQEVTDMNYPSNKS

[3] = Competitive inhibition of His-tagged Plasmodium falciparum Sir2 expressed in Escherichia coli measured by secondary plot of slope versus inhibitor concentration in presence of saturating acetylated peptide levels by FRET assay; method in brief: as §1
Plasmodium falciparum [4] = test: Antiplasmodial activity against Plasmodium falciparum 3D7 infected in human O+ erythrocytes assessed as inhibition of parasite growth in intraerythrocytic stage after 24 hrs by [3H]hypoxanthine incorporation assay; assay type: functional, organism-based
Method in brief: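 P. falciparum 3D7 grown in human O+ erythrocytes at 5% hematocrit, RPMI 1640 with 10% human serum. Compound in DMSO, twofold serial dilutions from 400 to 0.2 µM. Wells at 2% parasitemia and 2% hematocrit, 37 °C in candle jar. After 24 h, 1.0 µCi [3H]hypoxanthine added per well for another 12 h. Filter-harvested counts; IC50 by interpolation from log plot. Done twice in duplicate.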

[5] = Competitive inhibition of His-tagged Plasmodium falciparum Sir2 expressed in Escherichia coli measured by primary plot of enzyme kinetics in presence of saturating acetylated peptide levels by FRET assay; method in brief: as §1
[6] = Noncompetitive inhibition of His-tagged Plasmodium falciparum Sir2 expressed in Escherichia coli measured by secondary plot of intercept versus inhibitor concentration in presence of saturating NAD+ levels by FRET assay; method in brief: as §1
[7] = Noncompetitive inhibition of His-tagged Plasmodium falciparum Sir2 expressed in Escherichia coli measured by primary plot of enzyme kinetics in presence of saturating NAD+ levels by FRET assay; method in brief: as §1
[8] = Inhibition of His-tagged Plasmodium falciparum Sir2 expressed in Escherichia coli preincubated 5 min before substrate assay mixture addition by FRET assay
Method in brief: (§2)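 Recombinant C-terminal His-tagged PfSir2 from E. coli BL21(DE3), Ni-NTA purified. Enzyme preincubated with inhibitor 5 min, then added to mix of 5 mM Tris-HCl pH 8.0, trichostatin A and trypsin with acetyl-lysine EDANS–DABCYL peptide. Deacetylation allows trypsin cleavage and a rise in fluorescence. Read at 37 °C on a spectrofluorimeter.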

Plasmodium falciparum [9] = test: Inhibition of His-tagged Plasmodium falciparum Sir2 expressed in Escherichia coli at t500 uM preincubated 5 min before substrate assay mixture addition by FRET assay; method in brief: as §2

SMILES	Ki [1]	inhibition (qualitative call) [2]	Ki [3]	IC50 (Plasmodium falciparum [4])	Ki [5]	Ki [6]	Ki [7]	IC50 [8]	inhibition (Plasmodium falciparum [9])
COC(=O)[C@@H](NC(=O)[C@H](CCCCNC(=O)OCc1cn(C[C@H]2O[C@H](OC)[C@H](OC(C)=O)[C@@H](OC(C)=O)[C@@H]2OC(C)=O)nn1)NC(=O)[C@H](Cc1ccccc1)NC(=O)OC(C)(C)C)C(C)C	90 µM	Active	60 µM	9.8 µM	60 µM	119 µM	134 µM	23 µM	–
CC(=O)O[C@H]1C[C@H](n2cc(C)c(=O)[nH]c2=O)O[C@@H]1Cn1cc(COC(=O)NCCCC[C@H](NC(=O)OC(C)(C)C)C(=O)OCc2ccccc2)nn1	–	–	–	–	–	–	–	–	inactive
COC(=O)[C@@H](NC(=O)[C@H](CCCCNC(=O)OCc1cn(C[C@H]2O[C@@H](n3cc(C)c(=O)[nH]c3=O)C[C@@H]2OC(C)=O)nn1)NC(=O)[C@H](Cc1ccccc1)NC(=O)OC(C)(C)C)C(C)C	115 µM	Active	64 µM	–	60 µM	113 µM	124 µM	33 µM	–
COC(=O)[C@@H](NC(=O)[C@H](CCCCNC(=O)OCc1cn([C@@H]2O[C@H]([C@@H]3COC(C)(C)O3)[C@@H]3OC(C)(C)O[C@@H]32)nn1)NC(=O)[C@H](Cc1ccccc1)NC(=O)OC(C)(C)C)C(C)C	90 µM	Active	62 µM	–	58 µM	125 µM	122 µM	34 µM	–
C#CCOC(=O)NCCCC[C@H](NC(=O)OC(C)(C)C)C(=O)O	–	–	–	–	–	–	–	–	inactive
COC(=O)[C@@H](NC(=O)[C@H](CCCCNC(=O)OCc1cn([C@@H]2O[C@H](COC(C)=O)[C@H](OC(C)=O)[C@H](OC(C)=O)[C@H]2OC(C)=O)nn1)NC(=O)[C@H](Cc1ccccc1)NC(=O)OC(C)(C)C)C(C)C	172 µM	Active	80 µM	–	85 µM	193 µM	154 µM	151 µM	–
C#CCOC(=O)NCCCC[C@H](NC(=O)OC(C)(C)C)C(=O)N[C@H](C(=O)OC)C(C)C	–	–	–	–	–	–	–	–	inactive
